From ChEMBL document CHEMBL3734708, “Synthesis, cytotoxicity and antiviral evaluation of new series of imidazo[4,5-g]quinoline and pyrido[2,3-g]quinoxalinone derivatives” (Eur J Med Chem, 2015)

What was measured:
[1] = test system: Mammalian orthoreovirus 1; experiment: Antiviral activity against Reovirus 1 ATCC VR- 214 infected in BHK21 cells assessed as protection against virus-induced cytopathic effect after 3 or 4 days by MTT assay; format: functional, cell-based; conditions: Mammalian orthoreovirus 1, ATCC VR- 214, BHK-21
How it was run: (§1)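 BHK-21 (YFV, Reo-1) or MDBK (BVDV) cells seeded at 5 × 10^4 or 3 × 10^4 cells/well and grown overnight to confluence. Monolayers infected at m.o.i. 0.01 in maintenance medium (MEM-Earle, 0.5% inactivated FBS). Serial compound dilutions added 2 h after infection; 37 °C for 3-4 days. Viability read by MTT. EC50 by linear regression versus untreated controls; mean of three determinations.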

[2] = test system: Human poliovirus 1 strain Sabin; experiment: Antiviral activity against Human poliovirus 1 strain Sabin 1 virus infected in african green monkey Vero-76 cells after 2 days by plaque reduction assay; format: functional, organism-based; conditions: Enterovirus C, 1, Vero 76, 48 h
[3] = Cytotoxicity against human MT4 cells assessed as reduction in cell proliferation after 96 hrs by MTT assay; format: cell-based
How it was run: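 MT-4 cells in exponential growth seeded at 1 × 10^5 cells/mL in RPMI-1640 with 10% FBS and penicillin/streptomycin. Cultured with serial compound dilutions at 37 °C, 5% CO2. MTT viability after 96 h. CC50 by linear regression against untreated controls. Mean of three independent determinations.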

[4] = test system: Coxsackievirus B5; experiment: Antiviral activity against CVB-5 virus Faulkner ATCC VR-185 infected in african green monkey Vero-76 cells after 3 days by plaque reduction assay; format: functional, organism-based; conditions: Enterovirus B, Faulkner ATCC VR-185, Vero 76, 72 h
[5] = Cytotoxicity against BHK21 cells assessed as reduction in cell viability after 72 hrs by MTT assay; format: cell-based, Mesocricetus auratus, BHK-21; conditions: hamster
How it was run: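 BHK cells seeded at 1 × 10^6 cells/mL in MEM-E with L-glutamine, 1 mM sodium pyruvate, kanamycin and 10% FBS. Mock-infected cells exposed to serial dilutions of compound at 37 °C, 5% CO2, run in parallel with the antiviral assays. Viability by MTT at 72 h. CC50 by linear regression vs untreated controls. Mean of three independent determinations.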

[6] = Cytotoxicity against african green monkey Vero 76 cells assessed as reduction in cell viability after 48 to 96 hrs by MTT assay; format: cell-based; conditions: chlorocebus sabaeus
How it was run: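 Vero-76 cells plated at 4 × 10^5 cells/mL in D-MEM with L-glutamine, kanamycin and 10% FBS. Incubated with serial dilutions of test compounds at 37 °C, 5% CO2 for 48-96 h. Viability by MTT. CC50 by linear regression relative to untreated cells. Mean of three independent runs.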

[7] = test system: Yellow fever virus; experiment: Antiviral activity against YFV 17-D vaccine (Stamaril Pasteur J07B01) infected in BHK21 cells assessed as protection against virus-induced cytopathic effect after 3 or 4 days by MTT assay; format: functional, organism-based; conditions: BHK-21; how it was run: as §1
[8] = Cytotoxicity against MDBK cells assessed as reduction in cell viability after 72 hrs by MTT assay; format: cell-based, Bos taurus; conditions: cattle
How it was run: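 MDBK cells seeded at 6 × 10^5 cells/mL in MEM-E with L-glutamine, 1 mM sodium pyruvate, kanamycin and 10% horse serum. Mock-infected cultures held with serial compound dilutions at 37 °C, 5% CO2. MTT viability read after 72 h. 50% cytotoxic concentration from linear regression as % of untreated controls. Three independent determinations.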

[9] = test system: Vaccinia virus; experiment: Antiviral activity against VV Elstree ATCC VR-1549 infected in african green monkey Vero-76 cells after 3 days by plaque reduction assay; format: functional, organism-based; conditions: Orthopoxvirus vaccinia, Elstree ATCC VR-1549, Vero 76, 72 h
[10] = test system: Vesicular stomatitis virus; experiment: Antiviral activity against VSV Indiana ATCC VR-158 infected in african green monkey Vero-76 cells after 2 days by plaque reduction assay; format: functional, organism-based; conditions: Indiana ATCC VR-158, Vero 76, 48 h
[11] = test system: Bovine viral diarrhea virus 1; experiment: Antiviral activity against BVDV NADL ATCC VR-534 infected in MDBK cells assessed as protection against virus-induced cytopathic effect after 3 or 4 days by MTT assay; format: functional, organism-based; conditions: Bovine viral diarrhea virus isolates and strains, NADL ATCC VR-534, MDBK; how it was run: as §1
[12] = test system: Human alphaherpesvirus 1; experiment: Antiviral activity against HSV-1 KOS ATCC VR- 1493 infected in african green monkey Vero-76 cells after 3 days by plaque reduction assay; format: functional, organism-based; conditions: Human alphaherpesvirus 1, KOS ATCC VR1493, Vero 76, 72 h
[13] = test system: Respiratory syncytial virus; experiment: Antiviral activity against RSVA2 ATCC VR-1540 infected in african green monkey Vero-76 cells after 5 days by plaque reduction assay; format: functional, organism-based; conditions: human respiratory syncytial virus, A2 ATCC VR-1540, Vero 76, 120 h
[14] = test system: Human immunodeficiency virus 1; experiment: Antiviral activity against HIV-1 3B infected in human MT4 cells assessed as protection against virus-induced cytopathic effect after 4 days by MTT assay; format: functional, organism-based; conditions: Human immunodeficiency virus 1, 3B, MT4, 96 h
How it was run: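 MT-4 cells (1 × 10^4/well in RPMI) with or without serial compound dilutions, infected with HIV-1 at 100 CCID50 (m.o.i. 0.01). After 4 days at 37 °C, protection from cytopathogenicity read by MTT. EC50 by linear regression versus untreated controls; mean of three independent determinations.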

SMILES: CC(C)c1nc2c(Cl)c3ncccc3cc2n(C)c1=O
- EC50 [1]: > 100 µM
- EC50 [2]: > 100 µM
- CC50 at 96 h [3]: > 100 µM
- EC50 [4]: > 100 µM
- CC50 at 72 h [5]: > 100 µM
- CC50 [6]: > 100 µM
- EC50 [7]: > 100 µM
- CC50 at 72 h [8]: > 100 µM
- EC50 [9]: > 100 µM
- EC50 [10]: > 100 µM
- EC50 [11]: > 100 µM
- EC50 [12]: > 100 µM
- EC50 [13]: > 100 µM
- EC50 [14]: > 100 µM

SMILES: O=[N+]([O-])c1ccc(COc2nc3cc4cccnc4c(Cl)c3nc2-c2ccccc2)cc1
- EC50 [1]: > 100 µM
- EC50 [2]: > 100 µM
- CC50 at 96 h [3]: > 100 µM
- EC50 [4]: > 100 µM
- CC50 at 72 h [5]: > 100 µM
- CC50 [6]: > 100 µM
- EC50 [7]: > 100 µM
- CC50 at 72 h [8]: > 100 µM
- EC50 [9]: > 100 µM
- EC50 [10]: > 100 µM
- EC50 [11]: > 100 µM
- EC50 [12]: > 100 µM
- EC50 [13]: > 100 µM
- EC50 [14]: > 100 µM

SMILES: COc1nc2cc3cccnc3c(Cl)c2nc1C(C)C
- EC50 [1]: > 100 µM
- EC50 [2]: > 100 µM
- CC50 at 96 h [3]: > 100 µM
- EC50 [4]: > 100 µM
- CC50 at 72 h [5]: > 100 µM
- CC50 [6]: > 100 µM
- EC50 [7]: > 100 µM
- CC50 at 72 h [8]: > 100 µM
- EC50 [9]: > 100 µM
- EC50 [10]: > 100 µM
- EC50 [11]: > 100 µM
- EC50 [12]: > 100 µM
- EC50 [13]: > 100 µM
- EC50 [14]: > 100 µM

SMILES: CCOc1nc2cc3cccnc3c(Cl)c2nc1-c1ccccc1
- EC50 [1]: > 100 µM
- EC50 [2]: > 50 µM
- CC50 at 96 h [3]: > 100 µM
- EC50 [4]: > 50 µM
- CC50 at 72 h [5]: > 100 µM
- CC50 [6]: 50 µM
- EC50 [7]: > 100 µM
- CC50 at 72 h [8]: > 100 µM
- EC50 [9]: > 50 µM
- EC50 [10]: > 50 µM
- EC50 [11]: 73 µM
- EC50 [12]: > 50 µM
- EC50 [13]: > 50 µM
- EC50 [14]: > 100 µM

SMILES: Cn1c(=O)c(-c2cccs2)nc2c(Cl)c3ncccc3cc21
- EC50 [1]: > 100 µM
- EC50 [2]: > 100 µM
- CC50 at 96 h [3]: > 100 µM
- EC50 [4]: > 100 µM
- CC50 at 72 h [5]: > 100 µM
- CC50 [6]: > 100 µM
- EC50 [7]: > 100 µM
- CC50 at 72 h [8]: > 100 µM
- EC50 [9]: > 100 µM
- EC50 [10]: > 100 µM
- EC50 [11]: 2 µM
- EC50 [12]: > 100 µM
- EC50 [13]: > 100 µM
- EC50 [14]: > 100 µM

SMILES: Cn1c(=O)c(Cc2ccccc2)nc2c(Cl)c3ncccc3cc21
- EC50 [1]: > 100 µM
- EC50 [2]: > 100 µM
- CC50 at 96 h [3]: > 100 µM
- EC50 [4]: > 100 µM
- CC50 at 72 h [5]: > 100 µM
- CC50 [6]: > 100 µM
- EC50 [7]: > 100 µM
- CC50 at 72 h [8]: > 100 µM
- EC50 [9]: > 100 µM
- EC50 [10]: > 100 µM
- EC50 [11]: 10 µM
- EC50 [12]: > 100 µM
- EC50 [13]: > 100 µM
- EC50 [14]: > 100 µM

SMILES: COc1nc2cc3cccnc3c(Cl)c2nc1Cc1ccccc1
- EC50 [1]: > 100 µM
- EC50 [2]: > 100 µM
- CC50 at 96 h [3]: > 100 µM
- EC50 [4]: > 100 µM
- CC50 at 72 h [5]: > 100 µM
- CC50 [6]: > 100 µM
- EC50 [7]: > 100 µM
- CC50 at 72 h [8]: > 100 µM
- EC50 [9]: > 100 µM
- EC50 [10]: > 100 µM
- EC50 [11]: 6 µM
- EC50 [12]: > 100 µM
- EC50 [13]: > 100 µM
- EC50 [14]: > 100 µM

SMILES: C[C@@]1(O)[C@H](O)[C@@H](CO)O[C@H]1n1ccc(N)nc1=O
- EC50 [1]: > 100 µM
- CC50 [6]: 16 µM

SMILES: C[C@@]1(O)[C@H](O)[C@@H](CO)O[C@H]1n1cnc2c(=O)[nH]c(N)nc21 [2'-B-METHYL-GUANOSINE]
- EC50 [1]: 1.9 µM
- CC50 at 72 h [5]: 1.1 µM
- EC50 [7]: > 100 µM
- CC50 at 72 h [8]: > 100 µM

SMILES: C#C[C@@]1(O)[C@H](O)[C@@H](CO)O[C@H]1n1ccc(N)nc1=O [2'-ETHYNYL-D-CYTIDINE]
- EC50 [2]: 27 µM
- EC50 [4]: > 100 µM
- EC50 [13]: 23 µM

SMILES: O=c1cnn([C@@H]2O[C@H](CO)[C@@H](O)[C@H]2O)c(=O)[nH]1 [6-AZAURIDINE]
- EC50 [4]: ≥ 12.5 µM
- EC50 [10]: 1.2 µM

SMILES: Nc1nc2c(ncn2COCCO)c(=O)[nH]1 [ACYCLOVIR]
- EC50 [4]: > 100 µM

SMILES: Nc1ccn(C[C@@H](CO)OCP(=O)(O)O)c(=O)n1 [CIDOFOVIR]
- EC50 [4]: > 100 µM
- EC50 [9]: 19 µM
